TAAR1 ag: agonists of human TAAR1; CHO RD-HGA16 TAAR1, Fluo-8 calcium fluorescence; vehicle wells 0%, saturating PEA agonist 100%; activation, % at 3 µM; 360,000 compounds, 0.99% hits;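 active = activation above the mean activation of all test compounds in the run plus 3 SD, cut at about 38% in these data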
Target sequence (Q96RJ0 whole entry, looked up): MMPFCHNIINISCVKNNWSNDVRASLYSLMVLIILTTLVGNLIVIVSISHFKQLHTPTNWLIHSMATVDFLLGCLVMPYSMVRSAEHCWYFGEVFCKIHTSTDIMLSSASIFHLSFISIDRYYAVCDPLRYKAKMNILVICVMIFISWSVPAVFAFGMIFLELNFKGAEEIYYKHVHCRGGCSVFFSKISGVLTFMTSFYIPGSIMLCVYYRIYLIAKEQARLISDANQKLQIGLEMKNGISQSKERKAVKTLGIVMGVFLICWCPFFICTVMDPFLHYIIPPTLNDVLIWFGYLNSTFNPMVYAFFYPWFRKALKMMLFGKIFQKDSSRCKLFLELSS
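Test system: RD-HGA16 (CHO) cells co-expressing Gα16 and hTAAR1 / Benchmarks: DMSO vehicle as 0%, PEA at EC100 as 100% / Repeats: no replicates (n 1) / Measure: % activation from peak over basal fluorescence ratio, DMSO-to-PEA scaled / Timing: 17-24 h plating, Fluo-8 75 min 37 °C, 30 min RT / Technique: kinetic Fluo-8 calcium fluorescence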
OX1R antag-1: blocks the human orexin 1 receptor; O43613; CHO/OX1R cells, Fluo-8 calcium fluorescence, orexin A; inhibition, % at 5 µM; 330,000 compounds, 0.43% hits; AID 434989;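 active = inhibition above its plate's threshold, mean inhibition of all tested compounds on the plate plus 3 SD, cut at about 37% in these data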;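 note: 0% = orexin A challenge wells and 100% = SB-334867-A antagonist wells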
CHO parental Ca: counter-screen for OX1R antagonists: effect in parental CHO cells; parental CHO-K1, ATP-induced calcium, Fluo-8 fluorescence; inhibition, % at 5.6 µM; 330,000 compounds, 0.63% hits;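 active = inhibition above that plate's mean sample inhibition plus 3 SD, cut at about 26% in these data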;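 note: 0% = ATP-challenged DMSO wells and 100% = DMSO wells without ATP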
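Material – parental CHO cells · Reagent – ATP stimulus · Compound – single nominal dose of 5.6 µM per compound · Detection – Fluo-8 fluorescence · Read-out basis – percent inhibition of calcium signal · Controls – ATP-challenged DMSO wells low, unchallenged DMSO wells high · Repeats – no replicates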
TAAR1 antag: antagonists of human TAAR1; Q96RJ0; CHO RD-HGA16 TAAR1, Fluo-8 calcium fluorescence, antagonist; inhibition, % at 3 µM; 360,000 compounds, 1.5% hits;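 active = inhibition above a per-plate cutoff, the mean inhibition of test compounds on that plate plus 3 SD, cut at about 49% in these data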;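 note: 0% = DMSO plus EC80 beta-PEA response and 100% = DMSO alone without agonist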
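test system = CHO RD-HGA16 cells bearing hTAAR1 | replication = singlicate | controls = DMSO-only wells and EC80 β-PEA-stimulated wells | reagent = EC80 β-phenethylamine stimulus | read-out basis = percent inhibition of PEA-evoked calcium signal, max/basal emission ratio | schedule = seeding 17-24 h prior, 75-min 37 °C, 30-min RT dye loading | signal = kinetic Fluo-8 calcium fluorescence measurement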
OX1R antag-2: antagonists of human orexin 1 receptor (OX1R). O43613. OX1R-expressing cells, FRET antagonist read-out. inhibition, % at 6.6 µM. 330,000 compounds, 1.8% hits; in the data active = inhibition mostly above about 38%, no sharp cut-off; inactive = mostly below about 40%;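 note: 0% = agonist challenge alone and 100% = reference antagonist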
GPR7 antag: antagonists of human GPR7 (neuropeptides B/W receptor 1). P48145. AID 1861. 290,000 compounds, 1.1% hits. inhibition, % at 4.4 µM. GPR7-expressing cells, fluorescence antagonist assay; in the data active = inhibition above about 16%, passing the limit was not always enough;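 note: cells stimulated with the agonist NPW; 0% = agonist with vehicle and 100% = vehicle without agonist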
Target sequence (P48145 whole entry, looked up): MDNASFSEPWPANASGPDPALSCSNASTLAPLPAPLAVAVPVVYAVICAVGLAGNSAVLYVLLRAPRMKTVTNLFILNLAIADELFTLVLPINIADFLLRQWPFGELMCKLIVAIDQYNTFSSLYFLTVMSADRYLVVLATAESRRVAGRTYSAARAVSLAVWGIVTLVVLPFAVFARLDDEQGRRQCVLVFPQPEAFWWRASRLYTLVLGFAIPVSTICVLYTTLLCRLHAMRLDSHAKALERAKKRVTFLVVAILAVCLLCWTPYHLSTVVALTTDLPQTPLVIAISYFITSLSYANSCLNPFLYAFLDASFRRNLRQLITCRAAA
nonsel antag count: counter-screen for TAAR1 antagonists: nonselective antagonists; shares compounds with TAAR1 antag; counterscreen cell line, calcium fluorescence, antagonist mode; inhibition, % at 3 µM; 2,400 compounds, 77% hits; in the data active = inhibition above about 22%;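 note: CHO-Ga16 host cells stimulated with ATP at an EC80 level; 0% = agonist EC80 plus vehicle and 100% = vehicle without agonist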
TAAR1 antag conf: confirmation of human TAAR1 antagonists; shares compounds with TAAR1 antag; inhibition, % at 3 µM; 2,400 compounds, 40% hits; TAAR1-expressing cells, fluorescence antagonist read-out; in the data active = inhibition above about 49%;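 note: CHO-Ga16 host cells challenged with agonist PEA near its EC80; 0% = agonist at EC80 plus vehicle and 100% = vehicle with no agonist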
Ga16 nonsel ag: nonselective Ga16 agonism, counter-screen; activation, % at 3 µM; shares compounds with TAAR1 antag; AID 651953; 2,400 compounds, 18% hits; Ga16-expressing cells, calcium fluorescence, agonist counterscreen; in the data active = activation above about 12%;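 note: 0% = vehicle wells and 100% = saturating stimulus response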
TAAR1 ag count: activates human TAAR1 in antagonist counter-screen; shares compounds with TAAR1 antag; hTAAR1 cell line, fluorescence activation, agonist mode; activation, % at 3 µM; 2,400 compounds, 2% hits; in the data active = activation above about 37%;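 note: CHO cells stably expressing TAAR1 with calcium dye readout; 0% = DMSO vehicle and 100% = full agonist response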
* marks the source's active call; other numbers are inactive results; . = no result given. The list is not random: actives were taken first. Their share in the collection is about 4.6%.

SMILES	TAAR1 ag	OX1R antag-1	CHO parental Ca	TAAR1 antag	OX1R antag-2	GPR7 antag	nonsel antag count	TAAR1 antag conf	Ga16 nonsel ag	TAAR1 ag count
O=C(Nc1ccc2c(c1)CCC2)C1CCN(c2c3c(nc4ncnn24)CCC3)CC1	13	-33	-28	-14	21	-25	.	.	.	.
Cc1cccc2cc(C3CC(c4cccs4)=NN3S(C)(=O)=O)c(Cl)nc12 (stereo not given)	3	-17	0	83*	24	2	5	35	1	10
COc1ccc(NC(=S)Nc2cccc([N+](=O)[O-])c2)cc1	8	-2	-2	16	8	3	.	.	.	.
COc1ccc(-c2ccc(/C=N/N3C(=O)C4C5C=CC(C6CC56)C4C3=O)o2)c([N+](=O)[O-])c1 (stereo not given)	17	1	-14	56*	16	5	31*	52*	10	10
Cc1nc2c(C(=O)NCc3ccccc3Cl)c[nH]n2c(=O)c1Cl	4	-9	-10	-28	14	24	.	.	.	.
CC1(c2nnnn2-c2ccc3c(c2)OCCO3)CCC(=O)N1CC(F)(F)F (stereo not given)	1	.	.	-15	.	.	.	.	.	.
CCOC1=C2CN(S(=O)(=O)c3ccc(C)cc3)[C@H](c3ccccc3)C[C@@H]2N(S(=O)(=O)c2ccccc2C)[C@H](c2ccccc2)C1	0	.	.	-1	.	.	.	.	.	.
O=C(NCCCN1CCOCC1)c1cc(Cl)ccc1[N+](=O)[O-]	12	6	-3	-10	30	-4	.	.	.	.
Cc1cccc(N2CCN(C(=O)c3cc(S(=O)(=O)N(C)C)ccc3N3CCCC3)CC2)c1C	2	-24	-14	-6	19	11	.	.	.	.
C/C(=N\NC(=O)c1cc2ccccc2cc1O)c1cc2ccccc2o1	19	4	-6	60*	8	-10	62*	88*	37*	34
COc1ccc2nc(SCC(=O)c3c(N)n(C4CC4)c(=O)[nH]c3=O)[nH]c2c1	5	-1	-3	-6	7	.	.	.	.	.
COc1c(C)cc(Br)cc1C(=O)Nc1cccc(NC(=O)c2ccco2)c1	.	6	-14	.	11	-16	.	.	.	.
O=C(Nc1nc(-c2ccc3ccccc3c2)cs1)C1CCN(S(=O)(=O)c2cccs2)CC1	0	-15	-11	104*	15	8	15	3	3	4
CN(C(=O)c1cnc(N2CCN(c3ncccn3)CC2)c2ccccc12)c1ccc(Cl)cc1	14	-34	-20	51*	6	-9	15	39	8	13
Cc1cc([N+](=O)[O-])nn1CCCC(=O)NC(C)c1ccccc1 (stereo not given)	1	-12	-8	-3	16	-9	.	.	.	.
O=C1C(=O)N(CCCc2ccccc2)c2ccccc21	.	-24	-13	.	-10	10	.	.	.	.
Cc1nn(-c2ccccc2)c(N2CCCC2)c1/C=N/n1cnc2scc(-c3ccccc3)c2c1=O	5	-31	-25	54*	9	-6	28*	39	3	2
CCN(CC)CCCN1C(=O)CSC1c1ccc2c(c1)OCO2 (stereo not given)	1	-21	4	-11	30	-12	.	.	.	.
COCCn1c(SCC(=O)Nc2c(C)n(C)n(-c3ccccc3)c2=O)nnc1-c1ccncc1	0	6	-5	9	1	.	.	.	.	.
COCCNC(=O)c1cccc(OC2CCN(Cc3ccccc3C)CC2)c1	0	-36	-17	-9	4	-7	.	.	.	.
Cc1cccc(C)c1NC(=O)c1ccc([N+](=O)[O-])s1	4	-21	-5	-10	46	2	.	.	.	.
O=C(O)c1ccccc1/C=N/Nc1ccc(S(=O)(=O)N2CCOCC2)cc1[N+](=O)[O-]	1	1	-12	-1	56	-14	.	.	.	.
Cc1nnc(SCC(=O)Nc2cccc(S(=O)(=O)N(C)c3ccccc3)c2)s1	7	16	20	44	53	0	.	.	.	.
CSc1nc(N)c2cn[nH]c2n1	1	.	.	1	.	.	.	.	.	.
O=C(Nc1ccc(N2CCOCC2)c(S(=O)(=O)Nc2ccccc2Cl)c1)c1ccc(F)cc1	9	23	4	70*	13	.	36*	53*	13*	14
SMILES	TAAR1 ag	OX1R antag-1	CHO parental Ca	TAAR1 antag	OX1R antag-2	GPR7 antag	nonsel antag count	TAAR1 antag conf	Ga16 nonsel ag	TAAR1 ag count
CCCc1cc(=O)oc2cc(C)cc(OC(C)C(=O)NCc3ccccn3)c12 (stereo not given)	-1	-17	-15	-10	14	-1	.	.	.	.
Fc1cccc(-c2cc3nc4c(c(N5CCOCC5)n3n2)CCCC4)c1	7	-14	-36	49*	12	-11	18	26	5	11
O=C(COc1ccc(Cl)cc1)Nc1ccc(N2CCN(C(=O)c3ccco3)CC2)cc1	23	17	-2	80*	15	1	42*	46	12*	28
CCOC(=O)c1cnc(SCC(=O)Nc2ccc(NC(C)=O)c(OC)c2)nc1N	4	-10	-9	-9	1	-6	.	.	.	.
Cc1ccc(-n2c(C)cc(/C=N/Nc3ccc([N+](=O)[O-])cn3)c2C)cc1	.	-18	-11	.	23	1	4	.	0	.
O=C(Nc1nc(-c2ccc(F)c(F)c2)cs1)c1ccc(OCC2CCCO2)cc1 (stereo not given)	7	-26	-22	54*	20	-10	33*	35	9	4
CN1CCc2nc3ccccc3c(C(=O)OCC(=O)N(CCC#N)c3ccccc3)c2C1	17	-39	-17	51*	37	-1	23*	47	8	10
Cc1cccc(-n2ncc3c2CCCC3NC(=O)Cc2c(C)noc2C)c1C (stereo not given)	3	-13	1	0	23	10	.	.	.	.
O=C(Nc1ccc(N2CCN(C(=O)c3ccco3)CC2)c(Cl)c1)c1cc2ccccc2o1	16	18	36*	84*	72*	18	41*	67*	10	10
CCOCCCNC(=O)/C(C#N)=C/c1ccc(Cl)c([N+](=O)[O-])c1	3	-25	-3	-7	26	-5	.	.	.	.
CSc1sccc1/C=C(/C#N)C(=O)c1ccco1	3	-30	-5	50*	5	-3	33*	57*	7	10
CCc1cccc(NC(=O)CSCc2cc(=O)[nH][nH]2)c1	-3	-12	2	105*	12	2	12	6	1	0

Screening data: PubChem, The Scripps Research Institute Molecular Screening Center
